According to ChEMBL document CHEMBL1143061, “Synthesis and antifungal activities of 5-(3,4,5-trimethoxyphenyl)-2-sulfonyl-1,3,4-thiadiazole and 5-(3,4,5-trimethoxyphenyl)-2-sulfonyl-1,3,4-oxadiazole derivatives” (Bioorg Med Chem, 2007):
≈ marks a conversion by molar mass, not a printed value.

Legend:
Sclerotinia sclerotiorum [1] = assay: Antifungal activity against Sclerotinia sclerotiorum at 50 ug/mL; format: functional
Fusarium graminearum [2] = assay: Antifungal activity against Gibberella zeae at 50 ug/mL; format: functional
Botrytis cinerea [3] = assay: Antifungal activity against Botrytis cinerea at 50 ug/mL; format: functional
Pyricularia grisea = assay: Growth inhibition of Pyricularia grisea; format: functional, organism-based
Fusarium oxysporum = assay: Growth inhibition of Fusarium oxysporum; format: functional, organism-based
Outline: (§1)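 In vitro inhibition of mycelial growth, with hymexazol as the reference fungicide. The EC50, the concentration that inhibits growth by 50%, was read from a dose–response curve. Results come from three separate experiments, each run in triplicate.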

[4] = tested on: Colletotrichum gloeosporioides; assay: Growth inhibition of Colletotrichum gloeosporioides; format: functional, organism-based
Phytophthora infestans = assay: Growth inhibition of Phytophthora infestans; format: functional, organism-based
Sclerotinia sclerotiorum [5] = assay: Antifungal activity against Sclerotinia sclerotiorum; format: functional, organism-based
Pyricularia oryzae = assay: Growth inhibition of Pyricularia oryzae; format: functional, organism-based
Rhizoctonia solani = assay: Growth inhibition of Rhizoctonia solani; format: functional, organism-based; outline: as §1
Botrytis cinerea [6] = assay: Antifungal activity against Botrytis cinerea; format: functional, organism-based
Fusarium graminearum [7] = assay: Antifungal activity against Gibberella zeae; format: functional, organism-based
Outline: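 In vitro inhibition of fungal mycelial growth. EC50 read from the dose–response curve. Three separate experiments, each in triplicate. Hymexazol was the standard reference.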

Cytospora = assay: Growth inhibition of Cytospora mandshurica; format: functional

Compound | inhibition at 50 µg/mL (Sclerotinia sclerotiorum [1]) | inhibition at 50 µg/mL (Fusarium graminearum [2]) | inhibition at 50 µg/mL (Botrytis cinerea [3]) | further results
COc1cccc(CS(=O)(=O)c2nnc(-c3cc(OC)c(OC)c(OC)c3)s2)c1 | 74.5% | 43.2% | 53.4% | 
COc1ccc(CS(=O)(=O)c2nnc(-c3cc(OC)c(OC)c(OC)c3)o2)cc1 | 58.5% | 33.9% | 58.5% | 
COc1cc(-c2nnc(S(C)(=O)=O)o2)cc(OC)c1OC | 100% | 55.8% | 100% | EC50 (Pyricularia grisea): 30.8 µg/mL (≈ 98 µM); EC50 (Fusarium oxysporum): 24.5 µg/mL (≈ 77.9 µM); EC50 [4]: 21.8 µg/mL (≈ 69.4 µM); EC50 (Phytophthora infestans): 83.2 µg/mL (≈ 265 µM); EC50 (Sclerotinia sclerotiorum [5]): 12.5 µg/mL (≈ 39.8 µM); EC50 (Pyricularia oryzae): 90.7 µg/mL (≈ 289 µM); EC50 (Rhizoctonia solani): 93.3 µg/mL (≈ 297 µM); EC50 (Botrytis cinerea [6]): 11.7 µg/mL (≈ 37.2 µM); EC50 (Fusarium graminearum [7]): 28.8 µg/mL (≈ 91.6 µM); EC50 (Cytospora): 80.5 µg/mL (≈ 256 µM)
COc1ccccc1CS(=O)(=O)c1nnc(-c2cc(OC)c(OC)c(OC)c2)o1 | 37.2% | 23.7% | 42.3% | 
CCS(=O)(=O)c1nnc(-c2cc(OC)c(OC)c(OC)c2)o1 | 100% |  | 100% | EC50 (Fusarium oxysporum): 18 µg/mL (≈ 54.8 µM); EC50 [4]: 26.3 µg/mL (≈ 80.1 µM); EC50 (Sclerotinia sclerotiorum [5]): 4.3 µg/mL (≈ 13.1 µM); EC50 (Rhizoctonia solani): 45.6 µg/mL (≈ 139 µM); EC50 (Botrytis cinerea [6]): 2.9 µg/mL (≈ 8.83 µM); EC50 (Cytospora): 20.5 µg/mL (≈ 62.4 µM)
CCOC(=O)CS(=O)(=O)c1nnc(-c2cc(OC)c(OC)c(OC)c2)o1 | 79.9% | 52% | 81.9% | 
COc1cc(-c2nnc(S(=O)(=O)Cc3ccc(Cl)nc3)o2)cc(OC)c1OC | 67.9% | 38.9% | 60.3% | 
Cc1cc(O)no1 [HYMEXAZOL] | 77.5% | 52.9% | 75.4% | EC50 (Fusarium oxysporum): 29.1 µg/mL (≈ 294 µM); EC50 (Rhizoctonia solani): 52.1 µg/mL (≈ 526 µM)
COc1cc(-c2nnc(S(=O)(=O)Cc3ccc(Cl)cc3)o2)cc(OC)c1OC | 35.5% | 23.3% | 30.8% | 
COc1cc(-c2nnc(S(=O)(=O)Cc3cccc(F)c3)o2)cc(OC)c1OC | 38.3% | 9.3% | 35.8% | 
COc1cc(-c2nnc(S(=O)(=O)Cc3cccc([N+](=O)[O-])c3)o2)cc(OC)c1OC | 38.3% | 11.8% | 40.7% | 
COc1cc(-c2nnc(S(=O)(=O)Cc3ccccc3)s2)cc(OC)c1OC | 22.9% | 8.3% | 27.5% | 
COc1cc(-c2nnc(S(C)(=O)=O)s2)cc(OC)c1OC | 40.7% | 11.6% | 27.1% | 
COc1cc(-c2nnc(S(=O)(=O)Cc3ccccc3F)o2)cc(OC)c1OC | 33.4% | 18.2% | 52.3% | 
CCCS(=O)(=O)c1nnc(-c2cc(OC)c(OC)c(OC)c2)s1 | 38.1% | 13.5% | 33.5% | 
COc1cc(-c2nnc(S(=O)(=O)Cc3ccc(Cl)cc3)s2)cc(OC)c1OC | 20.3% | 5.5% | 20.8% | 
COc1cc(-c2nnc(S(=O)(=O)Cc3ccccc3)o2)cc(OC)c1OC | 71.2% | 54.9% | 67.3% | 
COc1cc(-c2nnc(S(=O)(=O)Cc3ccc([N+](=O)[O-])cc3)o2)cc(OC)c1OC | 62.2% | 42.1% | 76.8% | 
COc1cc(-c2nnc(S(=O)(=O)Cc3ccc(F)cc3)o2)cc(OC)c1OC | 62.7% | 28.1% | 41.6% | 
COc1cc(-c2nnc(S(=O)(=O)Cc3ccccc3Cl)o2)cc(OC)c1OC | 39.6% | 11.9% | 26.1% | 
C=CCS(=O)(=O)c1nnc(-c2cc(OC)c(OC)c(OC)c2)s1 | 40.5% | 14% | 47.3% | 
CCOC(=O)CS(=O)(=O)c1nnc(-c2cc(OC)c(OC)c(OC)c2)s1 | 49.4% | 21.1% | 49.7% | 
COc1cccc(CS(=O)(=O)c2nnc(-c3cc(OC)c(OC)c(OC)c3)o2)c1 | 40.6% | 5.7% | 38.1% | 
CCCS(=O)(=O)c1nnc(-c2cc(OC)c(OC)c(OC)c2)o1 | 64% | 59% | 59.4% | 
C=CCS(=O)(=O)c1nnc(-c2cc(OC)c(OC)c(OC)c2)o1 | 40.9% | 26.4% | 40.9% | 
COc1cc(-c2nnc(S(=O)(=O)Cc3ccc(Cl)nc3)s2)cc(OC)c1OC | 21.3% | -1.1% | 25.9% | 
COc1cc(-c2nnc(S(=O)(=O)Cc3ccc([N+](=O)[O-])cc3)s2)cc(OC)c1OC | 20% | -1.8% | 30.3% | 
